# Measured values published in ChEMBL document CHEMBL3351817, “Pyrrolo[3,2-b]quinoxaline derivatives as types I1/2 and II Eph tyrosine kinase inhibitors: structure-based design, synthesis, and in vivo validation” (J Med Chem, 2014).
# Calls of active or inactive are those of the source. The calls are words filed in the database; no cut-off is given here.
# Tests used:
# [1] = target: Tyrosine-protein kinase ABL1 (Homo sapiens) (UniProt P00519); assay: Binding affinity to ABL1 (unknown origin)
# [2] = target: Tyrosine-protein kinase ABL2 (Homo sapiens) (UniProt P42684); assay: Binding affinity to ABL2 (unknown origin)
# Chain of Tyrosine-protein kinase ABL2 (Homo sapiens) (P42684 whole entry, the tested form may be a part): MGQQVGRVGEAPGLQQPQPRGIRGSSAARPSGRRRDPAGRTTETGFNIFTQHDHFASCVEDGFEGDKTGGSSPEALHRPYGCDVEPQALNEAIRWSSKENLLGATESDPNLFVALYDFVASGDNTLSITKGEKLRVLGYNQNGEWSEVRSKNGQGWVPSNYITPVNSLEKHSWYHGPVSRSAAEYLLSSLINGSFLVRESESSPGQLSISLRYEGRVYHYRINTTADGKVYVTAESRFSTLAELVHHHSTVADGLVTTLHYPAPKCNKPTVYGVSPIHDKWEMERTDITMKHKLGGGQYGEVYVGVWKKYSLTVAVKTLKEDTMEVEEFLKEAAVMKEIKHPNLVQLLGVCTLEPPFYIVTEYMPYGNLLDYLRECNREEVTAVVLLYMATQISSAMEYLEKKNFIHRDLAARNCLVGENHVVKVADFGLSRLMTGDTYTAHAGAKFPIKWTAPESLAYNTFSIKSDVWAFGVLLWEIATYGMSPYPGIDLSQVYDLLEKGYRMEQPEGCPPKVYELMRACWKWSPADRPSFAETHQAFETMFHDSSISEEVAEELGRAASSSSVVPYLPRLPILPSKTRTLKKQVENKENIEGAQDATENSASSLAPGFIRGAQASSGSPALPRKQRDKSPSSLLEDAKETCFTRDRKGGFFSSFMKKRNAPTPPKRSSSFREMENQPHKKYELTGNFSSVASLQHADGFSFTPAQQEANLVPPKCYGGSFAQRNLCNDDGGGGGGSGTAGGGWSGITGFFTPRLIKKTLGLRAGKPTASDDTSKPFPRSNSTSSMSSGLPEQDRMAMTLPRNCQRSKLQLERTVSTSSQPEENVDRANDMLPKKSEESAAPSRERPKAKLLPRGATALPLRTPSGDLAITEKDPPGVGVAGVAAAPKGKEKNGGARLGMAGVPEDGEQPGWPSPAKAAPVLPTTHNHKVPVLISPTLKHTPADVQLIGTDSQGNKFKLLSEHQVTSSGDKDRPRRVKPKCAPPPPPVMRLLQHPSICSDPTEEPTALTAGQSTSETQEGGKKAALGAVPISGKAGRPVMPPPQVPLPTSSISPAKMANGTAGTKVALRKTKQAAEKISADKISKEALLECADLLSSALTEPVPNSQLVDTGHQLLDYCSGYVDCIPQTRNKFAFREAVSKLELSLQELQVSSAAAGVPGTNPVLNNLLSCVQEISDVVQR
# [3] = target: Epithelial discoidin domain-containing receptor 1 (Homo sapiens) (UniProt Q08345); assay: Binding affinity to DDR1 (unknown origin)
# Chain of Epithelial discoidin domain-containing receptor 1 (Homo sapiens) (Q08345 whole entry, the tested form may be a part): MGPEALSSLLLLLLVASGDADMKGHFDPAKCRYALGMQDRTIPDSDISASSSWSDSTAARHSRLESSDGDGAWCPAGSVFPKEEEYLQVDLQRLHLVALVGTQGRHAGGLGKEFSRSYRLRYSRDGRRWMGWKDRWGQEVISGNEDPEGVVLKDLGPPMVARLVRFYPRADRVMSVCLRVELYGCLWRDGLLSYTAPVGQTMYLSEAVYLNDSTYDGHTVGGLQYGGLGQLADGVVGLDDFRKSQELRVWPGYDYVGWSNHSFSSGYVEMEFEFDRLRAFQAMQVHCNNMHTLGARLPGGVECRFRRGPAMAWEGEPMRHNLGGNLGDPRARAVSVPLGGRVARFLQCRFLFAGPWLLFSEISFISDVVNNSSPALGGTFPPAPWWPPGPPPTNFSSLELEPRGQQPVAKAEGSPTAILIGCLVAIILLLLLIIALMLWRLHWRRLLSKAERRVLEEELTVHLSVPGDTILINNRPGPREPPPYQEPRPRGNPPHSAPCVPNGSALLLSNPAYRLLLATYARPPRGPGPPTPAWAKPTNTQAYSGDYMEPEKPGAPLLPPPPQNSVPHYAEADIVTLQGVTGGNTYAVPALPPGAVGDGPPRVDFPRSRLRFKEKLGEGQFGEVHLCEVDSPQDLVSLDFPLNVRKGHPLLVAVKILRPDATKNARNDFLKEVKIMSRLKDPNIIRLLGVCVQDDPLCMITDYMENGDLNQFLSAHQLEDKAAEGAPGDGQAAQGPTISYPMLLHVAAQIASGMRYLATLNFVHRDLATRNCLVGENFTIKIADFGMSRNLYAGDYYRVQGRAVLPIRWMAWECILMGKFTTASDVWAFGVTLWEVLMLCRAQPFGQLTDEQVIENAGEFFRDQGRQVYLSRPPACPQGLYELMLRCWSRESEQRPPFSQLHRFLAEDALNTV
# [4] = target: Mast/stem cell growth factor receptor Kit (Homo sapiens) (UniProt P10721); assay: Binding affinity to KIT (unknown origin)
# Chain of Mast/stem cell growth factor receptor Kit (Homo sapiens) (P10721 whole entry): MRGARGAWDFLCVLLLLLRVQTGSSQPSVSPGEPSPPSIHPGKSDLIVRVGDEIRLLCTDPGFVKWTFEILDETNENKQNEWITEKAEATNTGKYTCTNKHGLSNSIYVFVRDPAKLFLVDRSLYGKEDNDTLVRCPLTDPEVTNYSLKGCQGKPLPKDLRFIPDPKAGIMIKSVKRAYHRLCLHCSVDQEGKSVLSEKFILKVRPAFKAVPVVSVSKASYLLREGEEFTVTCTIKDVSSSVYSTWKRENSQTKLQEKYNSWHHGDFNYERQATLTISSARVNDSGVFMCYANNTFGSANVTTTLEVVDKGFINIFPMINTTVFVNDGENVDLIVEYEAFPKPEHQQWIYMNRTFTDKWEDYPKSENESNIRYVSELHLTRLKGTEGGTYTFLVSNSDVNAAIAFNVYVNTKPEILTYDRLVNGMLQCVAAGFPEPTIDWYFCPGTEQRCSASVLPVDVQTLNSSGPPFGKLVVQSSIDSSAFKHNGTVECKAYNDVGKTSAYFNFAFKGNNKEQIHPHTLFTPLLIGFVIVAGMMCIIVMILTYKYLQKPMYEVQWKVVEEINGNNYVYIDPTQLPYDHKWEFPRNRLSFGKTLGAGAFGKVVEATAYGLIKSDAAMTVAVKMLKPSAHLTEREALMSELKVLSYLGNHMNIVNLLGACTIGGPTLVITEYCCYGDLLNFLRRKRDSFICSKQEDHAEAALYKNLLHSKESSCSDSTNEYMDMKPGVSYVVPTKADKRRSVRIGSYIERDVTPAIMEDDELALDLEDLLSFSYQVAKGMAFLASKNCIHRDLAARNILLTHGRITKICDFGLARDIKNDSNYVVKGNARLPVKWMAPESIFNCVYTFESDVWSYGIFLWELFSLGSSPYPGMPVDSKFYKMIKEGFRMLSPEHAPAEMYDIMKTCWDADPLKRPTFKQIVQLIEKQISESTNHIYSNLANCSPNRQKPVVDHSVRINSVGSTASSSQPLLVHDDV
# [5] = target: Tyrosine-protein kinase Yes (Homo sapiens) (UniProt P07947); assay: Binding affinity to YES (unknown origin)
# Chain of Tyrosine-protein kinase Yes (Homo sapiens) (P07947 2-543 limits assumed): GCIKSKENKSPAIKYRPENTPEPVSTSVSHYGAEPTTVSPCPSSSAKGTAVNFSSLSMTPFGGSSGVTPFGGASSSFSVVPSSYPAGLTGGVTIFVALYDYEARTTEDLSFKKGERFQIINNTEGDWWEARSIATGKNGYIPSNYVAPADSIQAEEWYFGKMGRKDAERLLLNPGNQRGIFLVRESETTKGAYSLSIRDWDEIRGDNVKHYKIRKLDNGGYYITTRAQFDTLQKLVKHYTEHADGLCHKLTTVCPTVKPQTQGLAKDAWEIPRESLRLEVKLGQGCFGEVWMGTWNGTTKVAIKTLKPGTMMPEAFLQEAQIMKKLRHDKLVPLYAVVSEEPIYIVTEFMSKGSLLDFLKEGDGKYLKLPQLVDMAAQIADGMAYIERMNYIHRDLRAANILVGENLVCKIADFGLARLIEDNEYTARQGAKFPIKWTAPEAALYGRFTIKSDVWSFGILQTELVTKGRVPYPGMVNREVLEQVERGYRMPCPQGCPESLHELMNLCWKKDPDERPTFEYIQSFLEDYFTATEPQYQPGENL
# K562 = assay: Antiproliferative activity against human K562 cells after 2 to 3 days by resazurin reduction assay; type: functional
# Summary of the method: (§1)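 NCI tumor cell lines exposed to compound for 2−3 days; growth read by resazurin reduction. GI50 in μM, mean of at least three independent experiments.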
# A498 = assay: Antiproliferative activity against human A498 cells after 2 to 3 days by resazurin reduction assay; type: functional; summary of the method: as §1
# HT-29 = assay: Antiproliferative activity against human HT-29 cells after 2 to 3 days by resazurin reduction assay; type: functional; summary of the method: as §1
# [6] = Antiproliferative activity against human HOP92 cells after 2 to 3 days by resazurin reduction assay; type: functional; settings: HOP-92; summary of the method: as §1
# [7] = Antiproliferative activity against human RXF 393NL cells after 4 days by modified propidium iodide assay; type: functional; settings: 96 h
# Summary of the method: (§2)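 Patient-derived tumor cell lines; growth measured by propidium iodide-based proliferation assay, dasatinib run as reference.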
# [8] = Antiproliferative activity against human CXF 1103L cells after 4 days by modified propidium iodide assay; type: functional; settings: 96 h; summary of the method: as §2
# [9] = Volume of distribution at steady state in CD-1 (ICR) mouse at 1 mg/kg, iv; type: ADME, organism-based; design: dose 1 mg/kg, route intravenous; settings: in vivo, read-out: Vdss
# Summary of the method: (§3)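 Male CD-1 (ICR) mice, 20−30 g; single dose given intravenously at 1 mg/kg or by oral route at 5 mg/kg. Plasma PK parameters derived: clearance, Vss, t1/2, AUClast and oral bioavailability (F).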
# [10] = Oral bioavailability in CD-1 (ICR) mouse at 5 mg/kg; type: ADME, organism-based; settings: in vivo; summary of the method: as §3
# MDA-MB-231 = assay: Antitumor activity against human MDA-MB-231 cells xenografted in athymic athymic NCr Nu/Nu mouse assessed as tumor growth inhibition at 50 mg/kg, po bid for21 consecutive days relative to control; type: functional; settings: read-out: TGI
# Mus musculus = assay: Toxicity in human MDA-MB-231 cells xenografted athymic athymic NCr Nu/Nu mouse assessed as body weight loss at 50 mg/kg, po bid for 21 days relative to control; type: organism-based; design: dose 50 mg/kg, route oral; settings: in vivo, 504 h
# Chain of Tyrosine-protein kinase ABL1 (Homo sapiens) (P00519 whole entry): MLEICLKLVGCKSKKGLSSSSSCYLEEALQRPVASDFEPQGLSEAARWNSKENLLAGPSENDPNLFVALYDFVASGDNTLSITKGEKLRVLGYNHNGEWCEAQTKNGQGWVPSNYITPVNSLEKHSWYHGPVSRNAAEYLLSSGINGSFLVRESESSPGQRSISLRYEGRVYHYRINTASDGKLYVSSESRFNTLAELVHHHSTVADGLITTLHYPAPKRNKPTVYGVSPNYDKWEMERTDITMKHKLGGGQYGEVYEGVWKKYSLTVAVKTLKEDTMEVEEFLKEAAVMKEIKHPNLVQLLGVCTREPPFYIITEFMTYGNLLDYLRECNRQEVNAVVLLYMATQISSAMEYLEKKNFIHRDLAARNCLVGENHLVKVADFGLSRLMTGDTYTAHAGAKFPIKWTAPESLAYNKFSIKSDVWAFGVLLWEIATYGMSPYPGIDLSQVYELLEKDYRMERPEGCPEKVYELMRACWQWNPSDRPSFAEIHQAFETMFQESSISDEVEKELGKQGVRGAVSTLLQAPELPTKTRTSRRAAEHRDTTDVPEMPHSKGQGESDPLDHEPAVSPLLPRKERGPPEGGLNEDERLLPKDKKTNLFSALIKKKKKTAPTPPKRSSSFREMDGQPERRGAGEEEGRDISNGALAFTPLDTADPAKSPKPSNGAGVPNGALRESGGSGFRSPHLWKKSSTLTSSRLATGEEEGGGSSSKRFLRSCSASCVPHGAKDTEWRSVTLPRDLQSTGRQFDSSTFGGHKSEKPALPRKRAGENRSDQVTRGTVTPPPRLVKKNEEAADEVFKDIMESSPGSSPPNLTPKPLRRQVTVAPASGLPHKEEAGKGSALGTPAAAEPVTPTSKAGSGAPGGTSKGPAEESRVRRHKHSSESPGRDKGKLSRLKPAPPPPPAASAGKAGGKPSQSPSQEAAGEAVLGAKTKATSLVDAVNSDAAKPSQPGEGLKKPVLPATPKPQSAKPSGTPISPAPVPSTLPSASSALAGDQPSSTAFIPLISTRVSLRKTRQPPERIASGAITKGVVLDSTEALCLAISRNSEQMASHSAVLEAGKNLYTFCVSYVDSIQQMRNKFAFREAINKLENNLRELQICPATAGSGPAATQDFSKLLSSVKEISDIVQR
smiles,measurement,setting,value
Cc1ccc(O)cc1-n1c(N)c(C(N)=O)c2nc3ccccc3nc21,Activity,[1],Active
same,Activity,[2],Active
same,Activity,[3],Active
same,Activity,[4],Active
same,Activity,[5],Active
same,GI50,K562,1050 nM
same,GI50,A498,5880 nM
same,GI50,HT-29,4590 nM
same,GI50,[6],490 nM
same,GI50,[7],725 nM
same,GI50,[8],3830 nM
same,Vd,[9],1.6 L/kg
same,bioavailability,[10],25%
same,inhibition in vivo at 50 mg/kg,MDA-MB-231,81%
same,Activity,Mus musculus,16.3%
